Measured values: ChEMBL document CHEMBL5058577, “EUbOPEN Chemogenomics Library 2 (Multiplex)” (2022)

System: Fibroblast
Assay: Multiplex assay against human fibroblast
Assay type: toxicity, cell-based
Method in brief: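 Phenotypes for tubulin, mitochondrial mass and membrane permeability are expressed as per cents of healthy-nucleus cells. Cells were stained live at seeding with Hoechst33342, BioTracker Green Microtubule Cytoskeleton Dye, MitoTracker Red and Annexin V Alexa Fluor 680, then imaged after compound addition on a CQ1 microscope at 37°C and 5% CO2. Machine-learning gating in CellPathfinder separated Hoechst high-intensity objects from normal cells, divided normal cells by nuclear state (healthy, pyknosed, fragmented) and divided pyknosed cells into mitotic or apoptotic.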

[1] = 12 h, 1 µM, compound concentration 1 uM, replicate 1
[2] = 12 h, 1 µM, compound concentration 1 uM, replicate 2
[3] = 12 h, 10 µM, compound concentration 10 uM, replicate 1
[4] = 12 h, 10 µM, compound concentration 10 uM, replicate 2
[5] = 24 h, 1 µM, compound concentration 1 uM, replicate 1
[6] = 24 h, 1 µM, compound concentration 1 uM, replicate 2
[7] = 24 h, 10 µM, compound concentration 10 uM, replicate 1
[8] = 24 h, 10 µM, compound concentration 10 uM, replicate 2
[9] = 48 h, 1 µM, compound concentration 1 uM, replicate 1
[10] = 48 h, 1 µM, compound concentration 1 uM, replicate 2
[11] = 48 h, 10 µM, compound concentration 10 uM, replicate 1
[12] = 48 h, 10 µM, compound concentration 10 uM, replicate 2

Cc1onc(-c2ccccc2Cl)c1C(=O)N(C)c1ccc(Cl)cc1
Population Apoptotic (%) [1]: 60%
Population Fragmented Nuclei (%) [1]: 17%
Population Healthy Nuclei (%) [1]: 68%
Population Hoechst High Intensity Objects (%) [1]: 7%
Population Membrane Permeable-Phenotype (%) [1]: 0%
Population Mitochondria Different-Phenotype (%) [1]: 7%
Population Mitotic Cells (%) [1]: 39%
Population Normal (%) [1]: 92%
Population Pyknosed Nuclei (%) [1]: 13%
Population Tubulin-Different-Phenotype (%) [1]: 23%
Total Cell Count [1]: 178
Population Apoptotic (%) [2]: 35%
Population Fragmented Nuclei (%) [2]: 22%
Population Healthy Nuclei (%) [2]: 50%
Population Hoechst High Intensity Objects (%) [2]: 9%
Population Membrane Permeable-Phenotype (%) [2]: 6%
Population Mitochondria Different-Phenotype (%) [2]: 8%
Population Mitotic Cells (%) [2]: 65%
Population Normal (%) [2]: 90%
Population Pyknosed Nuclei (%) [2]: 27%
Population Tubulin-Different-Phenotype (%) [2]: 63%
Total Cell Count [2]: 161
Population Apoptotic (%) [3]: 36%
Population Fragmented Nuclei (%) [3]: 16%
Population Healthy Nuclei (%) [3]: 70%
Population Hoechst High Intensity Objects (%) [3]: 2%
Population Membrane Permeable-Phenotype (%) [3]: 2%
Population Mitochondria Different-Phenotype (%) [3]: 6%
Population Mitotic Cells (%) [3]: 63%
Population Normal (%) [3]: 97%
Population Pyknosed Nuclei (%) [3]: 13%
Population Tubulin-Different-Phenotype (%) [3]: 29%
Total Cell Count [3]: 144
Population Apoptotic (%) [4]: 37%
Population Fragmented Nuclei (%) [4]: 24%
Population Healthy Nuclei (%) [4]: 48%
Population Hoechst High Intensity Objects (%) [4]: 3%
Population Membrane Permeable-Phenotype (%) [4]: 5%
Population Mitochondria Different-Phenotype (%) [4]: 11%
Population Mitotic Cells (%) [4]: 62%
Population Normal (%) [4]: 96%
Population Pyknosed Nuclei (%) [4]: 27%
Population Tubulin-Different-Phenotype (%) [4]: 64%
Total Cell Count [4]: 151
Population Apoptotic (%) [5]: 44%
Population Fragmented Nuclei (%) [5]: 18%
Population Healthy Nuclei (%) [5]: 65%
Population Hoechst High Intensity Objects (%) [5]: 7%
Population Membrane Permeable-Phenotype (%) [5]: 0%
Population Mitochondria Different-Phenotype (%) [5]: 1%
Population Mitotic Cells (%) [5]: 55%
Population Normal (%) [5]: 92%
Population Pyknosed Nuclei (%) [5]: 16%
Population Tubulin-Different-Phenotype (%) [5]: 16%
Total Cell Count [5]: 178
Population Apoptotic (%) [6]: 39%
Population Fragmented Nuclei (%) [6]: 22%
Population Healthy Nuclei (%) [6]: 54%
Population Hoechst High Intensity Objects (%) [6]: 12%
Population Membrane Permeable-Phenotype (%) [6]: 8%
Population Mitochondria Different-Phenotype (%) [6]: 4%
Population Mitotic Cells (%) [6]: 60%
Population Normal (%) [6]: 87%
Population Pyknosed Nuclei (%) [6]: 23%
Population Tubulin-Different-Phenotype (%) [6]: 56%
Total Cell Count [6]: 182
Population Apoptotic (%) [7]: 20%
Population Fragmented Nuclei (%) [7]: 16%
Population Healthy Nuclei (%) [7]: 76%
Population Hoechst High Intensity Objects (%) [7]: 2%
Population Membrane Permeable-Phenotype (%) [7]: 1%
Population Mitochondria Different-Phenotype (%) [7]: 4%
Population Mitotic Cells (%) [7]: 80%
Population Normal (%) [7]: 97%
Population Pyknosed Nuclei (%) [7]: 7%
Population Tubulin-Different-Phenotype (%) [7]: 32%
Total Cell Count [7]: 134
Population Apoptotic (%) [8]: 54%
Population Fragmented Nuclei (%) [8]: 21%
Population Healthy Nuclei (%) [8]: 55%
Population Hoechst High Intensity Objects (%) [8]: 4%
Population Membrane Permeable-Phenotype (%) [8]: 6%
Population Mitochondria Different-Phenotype (%) [8]: 6%
Population Mitotic Cells (%) [8]: 45%
Population Normal (%) [8]: 95%
Population Pyknosed Nuclei (%) [8]: 23%
Population Tubulin-Different-Phenotype (%) [8]: 59%
Total Cell Count [8]: 149
Population Apoptotic (%) [9]: 76%
Population Fragmented Nuclei (%) [9]: 26%
Population Healthy Nuclei (%) [9]: 62%
Population Hoechst High Intensity Objects (%) [9]: 9%
Population Membrane Permeable-Phenotype (%) [9]: 0%
Population Mitochondria Different-Phenotype (%) [9]: 1%
Population Mitotic Cells (%) [9]: 23%
Population Normal (%) [9]: 90%
Population Pyknosed Nuclei (%) [9]: 10%
Population Tubulin-Different-Phenotype (%) [9]: 22%
Total Cell Count [9]: 185
Population Apoptotic (%) [10]: 48%
Population Fragmented Nuclei (%) [10]: 28%
Population Healthy Nuclei (%) [10]: 54%
Population Hoechst High Intensity Objects (%) [10]: 11%
Population Membrane Permeable-Phenotype (%) [10]: 10%
Population Mitochondria Different-Phenotype (%) [10]: 6%
Population Mitotic Cells (%) [10]: 51%
Population Normal (%) [10]: 88%
Population Pyknosed Nuclei (%) [10]: 17%
Population Tubulin-Different-Phenotype (%) [10]: 51%
Total Cell Count [10]: 188
Population Apoptotic (%) [11]: 44%
Population Fragmented Nuclei (%) [11]: 25%
Population Healthy Nuclei (%) [11]: 68%
Population Hoechst High Intensity Objects (%) [11]: 4%
Population Membrane Permeable-Phenotype (%) [11]: 0%
Population Mitochondria Different-Phenotype (%) [11]: 3%
Population Mitotic Cells (%) [11]: 55%
Population Normal (%) [11]: 95%
Population Pyknosed Nuclei (%) [11]: 6%
Population Tubulin-Different-Phenotype (%) [11]: 34%
Total Cell Count [11]: 141
Population Apoptotic (%) [12]: 65%
Population Fragmented Nuclei (%) [12]: 31%
Population Healthy Nuclei (%) [12]: 55%
Population Hoechst High Intensity Objects (%) [12]: 1%
Population Membrane Permeable-Phenotype (%) [12]: 8%
Population Mitochondria Different-Phenotype (%) [12]: 6%
Population Mitotic Cells (%) [12]: 35%
Population Normal (%) [12]: 98%
Population Pyknosed Nuclei (%) [12]: 12%
Population Tubulin-Different-Phenotype (%) [12]: 53%
Total Cell Count [12]: 166
